Reference: ChEMBL document CHEMBL1208708, “Piperidinyl-nicotinamides as potent and selective somatostatin receptor subtype 5 antagonists” (Bioorg Med Chem Lett, 2010)
In brackets after ≈: the same amount, converted by molar mass. Activity calls are given as the source filed them. The calls are words filed in the database; no cut-off is given here.

Key:
[1] = Dissociation constant, pKa of the compound by spectrophotometric analysis; type: physicochemical
Summary of the method: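 Measured spectrophotometrically in SGA buffer with 10% (v/v) methanol, ionic strength 150 mM; value refers to the piperidine nitrogen.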

[2] = target: T1, Somatostatin receptor type 5 (Homo sapiens, UniProt P35346); assay: Antagonist activity at human SST5 receptor expressed in CHO cells assessed as inhibition of forskolin-induced cAMP accumulation by FRET assay; type: functional, cell-based
T1 sequence (P35346 whole entry): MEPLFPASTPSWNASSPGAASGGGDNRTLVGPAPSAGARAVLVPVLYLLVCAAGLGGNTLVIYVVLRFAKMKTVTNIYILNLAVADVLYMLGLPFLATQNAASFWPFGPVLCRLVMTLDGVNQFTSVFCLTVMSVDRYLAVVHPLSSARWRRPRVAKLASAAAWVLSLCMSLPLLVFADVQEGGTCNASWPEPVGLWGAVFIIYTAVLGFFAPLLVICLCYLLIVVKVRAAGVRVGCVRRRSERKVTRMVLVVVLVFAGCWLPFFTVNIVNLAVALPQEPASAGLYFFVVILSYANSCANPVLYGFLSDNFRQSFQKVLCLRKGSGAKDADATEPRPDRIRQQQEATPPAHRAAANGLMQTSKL

[3] = Membrane permeability of the compound by PAMPA; type: ADME; conditions: read-out: permeability
[4] = target: T1, Somatostatin receptor type 5; assay: Displacement of radio labeled 11 Tyr SST14 from human SST5 receptor expressed in CHO cells; type: cell-based
Summary of the method: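 Membranes from SST5-expressing cells, made by sonication, incubated with radiolabeled 11Tyr SST-14 and varying test compound; non-specific binding defined with unlabeled SST-14. Incubation stopped by glass-fiber filtration, bound radioactivity counted; IC50 and Ki derived.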

[5] = Octanol-TAPSO distribution coefficient, log D of the compound at pH 7.4 by spectrophotometric analysis; type: physicochemical; conditions: octanol/TAPSO buffer
Summary of the method: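 Octanol/50 mM TAPSO buffer at pH 7.4 containing 5% (v/v) DMSO; partitioning read spectrophotometrically.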

[6] = Solubility of the compound in 50 mM phosphate buffer at pH 6.5 by lyophilisation solubility assay; type: physicochemical
Summary of the method: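 Compound taken from DMSO stock solution, lyophilized, then dissolved in 50 mM phosphate buffer at pH 6.5; dissolved amount read spectrophotometrically.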

[7] = target: Histamine H1 receptor (Homo sapiens) (UniProt P35367); assay: Inhibition of human histamine H1 receptor ar 3 uM
Sequence of Histamine H1 receptor (Homo sapiens) (P35367 whole entry): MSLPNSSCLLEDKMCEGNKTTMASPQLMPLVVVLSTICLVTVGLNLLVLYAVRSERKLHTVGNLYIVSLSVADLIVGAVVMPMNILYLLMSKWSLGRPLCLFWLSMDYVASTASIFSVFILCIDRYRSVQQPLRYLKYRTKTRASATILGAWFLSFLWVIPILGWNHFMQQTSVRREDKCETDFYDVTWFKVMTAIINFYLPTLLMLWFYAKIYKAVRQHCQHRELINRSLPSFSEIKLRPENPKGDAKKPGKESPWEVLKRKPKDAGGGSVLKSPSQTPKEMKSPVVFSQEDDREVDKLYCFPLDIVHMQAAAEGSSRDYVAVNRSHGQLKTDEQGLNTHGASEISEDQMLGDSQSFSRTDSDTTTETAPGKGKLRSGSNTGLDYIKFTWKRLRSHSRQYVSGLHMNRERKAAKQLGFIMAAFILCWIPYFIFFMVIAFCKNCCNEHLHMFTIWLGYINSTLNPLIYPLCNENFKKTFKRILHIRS

[8] = organism: Homo sapiens; assay: Selectivity ratio of human SST1 receptor to human SST5 receptor
[9] = target: Somatostatin receptor type 2 (Homo sapiens) (UniProt P30874); assay: Antagonist activity at human SST2 receptor expressed in CHO cells assessed as inhibition of forskolin-induced cAMP accumulation by FRET assay; type: functional, cell-based
Sequence of Somatostatin receptor type 2 (Homo sapiens) (P30874 whole entry): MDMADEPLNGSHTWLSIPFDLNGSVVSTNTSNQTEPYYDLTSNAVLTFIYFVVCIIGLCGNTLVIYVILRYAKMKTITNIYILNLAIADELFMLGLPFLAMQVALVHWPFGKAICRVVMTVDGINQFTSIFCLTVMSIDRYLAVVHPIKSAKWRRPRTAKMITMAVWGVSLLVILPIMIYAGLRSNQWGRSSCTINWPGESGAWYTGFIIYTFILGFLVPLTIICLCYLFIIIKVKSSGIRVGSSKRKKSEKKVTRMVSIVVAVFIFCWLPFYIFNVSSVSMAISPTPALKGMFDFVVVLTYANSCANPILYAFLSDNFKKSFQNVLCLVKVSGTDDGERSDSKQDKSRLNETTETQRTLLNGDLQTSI

[10] = target: Somatostatin receptor type 4 (Homo sapiens) (UniProt P31391); assay: Antagonist activity at human SST4 receptor expressed in CHO cells assessed as inhibition of forskolin-induced cAMP accumulation by FRET assay; type: functional, cell-based
Sequence of Somatostatin receptor type 4 (Homo sapiens) (P31391 whole entry): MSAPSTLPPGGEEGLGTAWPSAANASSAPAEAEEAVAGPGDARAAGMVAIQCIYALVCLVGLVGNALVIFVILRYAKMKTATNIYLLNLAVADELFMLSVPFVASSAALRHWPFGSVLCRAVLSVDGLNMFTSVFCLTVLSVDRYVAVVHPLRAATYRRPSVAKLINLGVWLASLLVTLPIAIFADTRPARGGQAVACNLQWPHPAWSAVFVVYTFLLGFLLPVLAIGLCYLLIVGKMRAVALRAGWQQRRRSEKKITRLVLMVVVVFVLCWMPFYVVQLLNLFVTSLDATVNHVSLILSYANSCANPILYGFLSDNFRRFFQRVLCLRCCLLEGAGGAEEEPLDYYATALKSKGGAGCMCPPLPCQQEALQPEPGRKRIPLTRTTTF

[11] = target: Somatostatin receptor type 3 (Homo sapiens) (UniProt P32745); assay: Antagonist activity at human SST3 receptor expressed in CHO cells assessed as inhibition of forskolin-induced cAMP accumulation by FRET assay; type: functional, cell-based
Sequence of Somatostatin receptor type 3 (Homo sapiens) (P32745 whole entry): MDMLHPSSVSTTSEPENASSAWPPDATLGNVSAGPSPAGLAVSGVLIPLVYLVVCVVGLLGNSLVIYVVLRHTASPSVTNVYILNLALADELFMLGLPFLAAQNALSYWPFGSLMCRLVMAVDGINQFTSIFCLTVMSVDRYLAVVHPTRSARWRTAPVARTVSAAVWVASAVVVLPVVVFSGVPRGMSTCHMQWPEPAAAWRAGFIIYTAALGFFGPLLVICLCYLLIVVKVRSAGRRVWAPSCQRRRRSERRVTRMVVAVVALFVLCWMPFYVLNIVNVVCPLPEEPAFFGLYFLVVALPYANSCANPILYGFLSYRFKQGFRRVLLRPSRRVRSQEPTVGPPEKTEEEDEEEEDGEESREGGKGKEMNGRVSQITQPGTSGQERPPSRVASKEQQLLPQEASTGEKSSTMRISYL

SMILES | pKa [1] | EC50 [2] [nM] | Papp [3] [×10⁻⁶ cm/s] | Ki [4] [nM] | logD [5] | solubility [6] [µg/mL] | inhibition [7] [%] | Selectivity ratio [8] | Activity [9] | Activity [10] | Activity [11]
CCOc1cc(CN2CCC(NC(=O)c3ccc(N)nc3)CC2)ccc1C | 8.27 | > 1000 | 2.4 | 19 | 2.24 | 375 (≈ 1020 µM) | 85 | > 500 |  |  | 
CCOc1cc(CN2CCC(NC(=O)c3ccc(NC)nc3)CC2)cc(OCC)c1F | 7.83 | > 1000 | 2.98 | 18 | 2.66 | 330 (≈ 767 µM) | 55 | > 500 |  |  | 
CCOc1cc(CN2CCC(NC(=O)c3cncc(C)c3)CC2)ccc1C | 8.08 |  | 2.94 | 21 | 3.03 | > 433 | 81 | > 500 |  |  | 
CCOc1cc(CN2CCC[C@@H](NC(=O)c3cncc(C)c3)CC2)ccc1C |  |  |  | 22 |  |  | 97 | 256 |  |  | 
CCOc1cc(CN2CCC[C@@H](NC(=O)c3cncc(C)c3)CC2)cc(OCC)c1F |  |  |  | 22 |  |  | 58 | 253 |  |  | 
CCOc1cc(CN2CC(NC(=O)c3cncc(C)c3)C2)cc(OCC)c1F | 7.19 |  | 1.93 | > 1000 | 2.44 | > 499 |  |  |  |  | 
CCOc1cc(CN2CCC[C@H](NC(=O)c3cncc(C)c3)CC2)ccc1Cl |  |  |  | 637 |  |  |  |  |  |  | 
CCOc1cc(CN2CCC[C@@H](NC(=O)c3cncc(C)c3)CC2)ccc1Cl |  |  |  | 18 |  |  | 98 | 175 |  |  | 
CCOc1cc(CN2CCCC(NC(=O)c3ccc(N)nc3)CC2)cc(F)c1F (racemic) |  | > 1000 |  | 436 |  |  |  |  | inactive | inactive | inactive
CCOc1cc(CN2CCC(NC(=O)c3cncc(C)c3)CC2)cc(OCC)c1F | 7.7 | > 1000 | 3.48 | 25 | 2.9 | 443 (≈ 1070 µM) | 25 | 180 |  |  | 

These reach a lower Ki [4]. Values come first.

pKa [1] | EC50 [2] [nM] | Papp [3] [×10⁻⁶ cm/s] | Ki [4] [nM] | logD [5] | solubility [6] [µg/mL] | inhibition [7] [%] | Selectivity ratio [8] | Activity [9] | Activity [10] | Activity [11] | SMILES
7.46 | > 1000 | 3.82 | 4.4 | 3.43 | 216 (≈ 500 µM) |  |  |  |  |  | CCOc1cc(CN2CCC(NC(=O)c3cncc(C)c3)CC2)cc(OCC)c1Cl
7.8 | > 1000 |  | 7.9 | 3.55 | 76 (≈ 148 µM) | 7.1 | 54 |  |  |  | CCOc1cc(CN2CCC(NC(=O)c3ccc(Cl)nc3)CC2)cc(OCC)c1-c1ccc(F)cc1
7.96 |  | 0.03 | 11 | > 4 | < 1 | 48 | 89 |  |  |  | CCOc1cc(CN2CCC(NC(=O)c3cncc(C)c3)CC2)ccc1-c1ccc(C(F)(F)F)cc1
7.92 |  | 2.36 | 4 | 3.61 | 106 (≈ 258 µM) |  |  |  |  |  | CCOc1cc(CN2CCC(NC(=O)c3cncc(C)c3)CC2)cc(OCC)c1C
7.74 | > 1000 | 0.64 | 5.4 | 3.73 | 152 (≈ 321 µM) | -1.2 | 224 |  |  |  | CCOc1cc(CN2CCC(NC(=O)c3cncc(C)c3)CC2)cc(OCC)c1-c1ccccc1
7.9 | > 1000 | 2.07 | 6.9 | 3.13 | 155 (≈ 317 µM) | 13 | 439 |  |  |  | CCOc1cc(CN2CCC(NC(=O)c3ccc(NC)nc3)CC2)cc(OCC)c1-c1ccccc1
7.66 | > 1000 | 0.14 | 6.7 | 3.94 | 5 (≈ 9.01 µM) | -1.2 | 660 | inactive | inactive | inactive | CCOc1cc(CN2CCC(NC(=O)c3ccc(N)nc3)CC2)cc(OCc2ccccc2)c1-c1ccc(F)cc1
7.84 | > 1000 | 2.41 | 6.3 | 3.39 | > 520 | 35 | 141 |  |  |  | CCOc1cc(CN2CCC(NC(=O)c3ccc(NC(C)C)nc3)CC2)cc(OCC)c1F
7.69 | > 1000 | 0.46 | 4.4 | 4.01 | 94 (≈ 191 µM) | 5.9 | 59 |  |  |  | CCOc1cc(CN2CCC(NC(=O)c3cncc(C)c3)CC2)cc(OCC)c1-c1ccc(F)cc1
7.86 | > 1000 | 1.39 | 7.1 | 3.15 | 123 (≈ 250 µM) | 4.7 | 407 |  |  |  | CCOc1cc(CN2CCC(NC(=O)c3ccc(N)nc3)CC2)cc(OCC)c1-c1ccc(F)cc1
7.87 | > 1000 | 1.32 | 4.9 | 4.1 | 101 (≈ 226 µM) | 89 | 84 |  |  |  | CCOc1cc(CN2CCC(NC(=O)c3cncc(C)c3)CC2)ccc1-c1ccc(F)cc1
7.86 | > 1000 | 1.23 | 2.5 | 3.83 | 153 (≈ 302 µM) | 11 | 211 |  |  |  | CCOc1cc(CN2CCC(NC(=O)c3ccc(NC)nc3)CC2)cc(OCC)c1-c1ccc(F)cc1
7.63 |  | 1.93 | 15 | 3.05 | 172 (≈ 443 µM) |  | 335 |  |  |  | CCOc1cc(CN2CCC(NC(=O)c3cncc(C)c3)CC2)ccc1Cl
7.34 | > 1000 | 3.17 | 11 | 2.61 | 473 (≈ 1020 µM) | 33 | 213 |  |  |  | CCOc1cc(CN2CCC(NC(=O)c3cncc(C)c3)CC2)cc(OCC)c1-n1ccnc1
 | > 1000 |  | 2.4 | > 4 | < 1 | 12 | 743 |  |  |  | CCOc1cc(CN2CCC(NC(=O)c3cncc(C)c3)CC2)cc(OCC)c1-c1ccc(OC(F)(F)F)cc1
8.34 | > 1000 | 1.56 | 9.3 | 3.31 | 81 (≈ 160 µM) | 54 | 86 |  |  |  | CCOc1cc(CN2CCCC(NC(=O)c3cncc(C)c3)CC2)cc(OCC)c1-c1ccc(F)cc1 (racemic)
